From PubChem
CFTR F508del cor = CFTR F508del correction in bronchial cells. CFBE cells, YFP halide quenching; stimulated with forskolin plus potentiator P3; % fluorescence drop versus neutral controls. activity (quench increase), % at 7.58 µM. 350,000 tested, 0.36% active. AID 720511;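 active = mean added fluorescence quench of at least 8% versus neutral control, with both replicates also reaching 8%; inconclusive = only one of the mean or replicate conditions met; inactive = mean below 8% and not both replicates reaching 8%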;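 note: cells transiently co-express mutant CFTR-F508del with the halide-sensitive YFP; corrector assay measuring rescue of mutant channel to the surface after 24 h compound exposure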
FN deposit inh = fibronectin deposition inhibition; 350,000 tested, 0.086% active; AH1F fibroblasts, Alexa488-fibronectin deposition fluorescence, overnight; inhibition, % at 12.6 µM;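 active = mean inhibition across replicates of 30% or more, regardless of how many single replicates reach that level; inconclusive = mean under 30% yet at least half of replicates reach 30%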;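 note: positive control wells lacked labelled fibronectin entirely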
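Material: AH1F fibroblast monolayer depositing Alexa488-labelled fibronectin into matrix / Amount: 10000 AH1F cells per well / Signal: fluorescence 485/525 nm / Medium: DMEM, 2% serum / Compound: single dose, pinned / Incubation: 1 h cell adhesion before compound, then overnight fibronectin incubation / Reagent: Alexa488-FN, 24 nM final / Read-out: inhibition of fibronectin deposition signal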
Env fusion inh = HIV envelope-mediated fusion inhibition; HeLa-JRFL Env/CEM21 cell fusion, luciferase; inhibition, % at 12.3 µM; 360,000 tested, 1.1% active; AID 651610;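 active = mean replicate inhibition score of at least 50 and every replicate individually at or above 50; inconclusive = only one of the two criteria met; inactive = mean below 50 and not all replicates reaching 50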;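 note: 0% = plate neutral controls and 100% = maraviroc near 300 nM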
PAX8 inh HTS = PAX8 transcriptional activity inhibition; 360,000 tested, 1.2% active; AID 652154; inhibition, % at 12.6 µM; RMG-I TPO-luciferase reporter, SteadyGlo, 24 h;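 active = mean replicate inhibition at least 60% with every replicate also reaching 60%; inconclusive = only one of the two criteria is met; inactive = mean below 60% and not all replicates reaching 60%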;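 note: luciferase light reporting Pax8 driven TPO promoter activity; plate controls were median of neutral control wells for no effect and mitoxantrone controls for full effect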
PGC1a acetyl inh = modulators of PGC1a acetylation; U2OS PGC1a acetylation, AlphaScreen anti-acetyl-lysine; with virally co-expressed GCN5 acetyltransferase; inhibition, % at 15.6 µM; 350,000 tested, 0.17% active;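 active = every replicate shows inhibition of at least 40%; inconclusive = mean inhibition at least 40% but some replicate below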;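 note: 0% = neutral control wells and 100% = positive control wells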
EWS-Fli inh = inhibitors of EWS/Fli oncoprotein transcriptional activity; A673 NR0B1-luciferase reporter, viability-normalised; inhibition, % at 12.6 µM; 350,000 tested, 0.67% active; AID 651661;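 active = mean inhibition of at least 50% after viability correction, with every replicate also passing that limit; inconclusive = mean reaches 50% but only one of two replicates passes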;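 note: firefly luciferase signal divided by Alamar Blue viability fluorescence both relative to DMSO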
Numbers without * were called inactive; ? = inconclusive; nt = not tested or not shown; [ ] = dose if it differs, or a comment. An excerpt weighted towards active compounds, which were near 2.3% of everything screened.

SMILES	CFTR F508del cor	FN deposit inh	Env fusion inh	PAX8 inh HTS	PGC1a acetyl inh	EWS-Fli inh
COc1ccc(NC(=O)Nc2ccc3c(c2)C(=O)N([C@@H](C)CO)C[C@@H](C)[C@@H](CN(C)S(C)(=O)=O)OCCCC[C@@H](C)O3)cc1	-2	nt	3[16.7 µM]	-4	-2	6
Cc1ccc(N(CCC#N)C(=O)CCl)cc1C	1	nt	31	?	20	72*
Cc1cc(NCc2ccccn2)n2ncc(-c3ccc(Cl)cc3)c2n1	0	18	-42	-129	-14	-83
Cc1ccc(S(=O)(=O)Nc2ccc3c(c2)C(=O)N([C@H](C)CO)C[C@H](C)[C@H](CN(C)C)OCCCC[C@H](C)O3)cc1	0	-9	6[16.7 µM]	-3	-5	-4
Cc1ccc(S(=O)(=O)N(Cc2ccc(Cl)cc2)c2ccccc2C(=O)NCc2ccco2)cc1	nt	-9	69*	nt	nt	nt
C[C@H](CO)N1C[C@H](C)[C@H](CN(C)C(=O)C2CCCCC2)Oc2ncc(C#CC(C)(C)O)cc2C1=O	-3	nt	-7[16.7 µM]	nt	-3	-13
Nc1ncnc(NCc2ccccc2)c1[N+](=O)[O-]	5	nt	10	-34	nt	-15
CC(C)(C)c1ccc(-c2noc(CCC(N)=O)n2)cc1	nt	-2	100*	nt	-11	nt
C[C@H](CO)N1C[C@H](C)[C@H](CN(C)Cc2ccc(-c3ccccc3)cc2)Oc2c(NC(=O)c3ccc(-c4nccs4)cc3)cccc2C1=O	1	nt	0[16.7 µM]	-14	15	2
COc1ccccc1S(=O)(=O)Cc1ccc(C(=O)N2CCN(c3cccc(Cl)c3)CC2)o1	nt	-1	98*	nt	-12	nt
Cc1nc2c(-c3ccccc3)c(C)nn2c(C)c1CCC(=O)NCc1ccco1	1	-4	10	1	-24	5
O=C(Nc1ccc(Cl)cc1)Nc1cc([N+](=O)[O-])ccc1F	nt	1	9	-4	nt	nt
COc1ccc2c3c([nH]c2c1)[C@H](CO)N(S(C)(=O)=O)CC31CCN(CC2CC2)CC1	1	nt	nt	-15	nt	-27
Cc1onc(-c2ccccc2Cl)c1C(=O)N(Cc1nc(-c2ccccc2)no1)C1CCCCC1	nt	0	88*	nt	-28	nt
CC(=O)NC(c1ccccc1)c1cc(Cl)c2cccnc2c1O (stereo unspecified)	3	0	16	85*	nt	21
CO[C@@H]1CN(C)C(=O)c2ccc(NC(=O)C3CCCCC3)cc2OC[C@@H](C)N(Cc2nccs2)C[C@H]1C	1	-6	nt	6	nt	8
COc1ccc(OCC(=O)Nc2ccc(N3CCOCC3)c(Cl)c2)cc1	nt	-3	-21	nt	-3	nt
CCOC(=O)c1ccoc1CSCC(=O)N1CCN(S(=O)(=O)c2ccc(C)cc2)CC1	nt	9	56*	nt	-9	nt
CCOC(=O)c1oc2cccc(O)c2c1CN(Cc1ccccc1)C(C)=O	nt	2	60*	nt	-2	nt
COC(=O)[C@@H](Cc1ccccc1)N(Cc1ccccc1)S(=O)(=O)N(Cc1ccccc1)[C@H](Cc1ccccc1)C(=O)OC	3	8	40	20	nt	21
O=C(Nc1cccc(Cl)c1)N1CCN(C2c3ccccc3-c3ccccc32)CC1	-2	-2	-7	2	nt	5
CCC(C)(CC(=O)O)CC(=O)Nc1cc(C(F)(F)F)cc(C(F)(F)F)c1 (stereo unspecified)	nt	1	10	-15	68*	11
CCN1CCC(O)(/C=C/c2ccc(C(C)C)cc2)C(C(=O)/C=C/c2ccc(C(C)C)cc2)C1 (stereo unspecified)	-2	0	-18	64*	nt	56*
C[C@H](CO)N1C[C@H](C)[C@@H](CN(C)Cc2ccccc2)Oc2ccc(NC(=O)Nc3ccc(C(F)(F)F)cc3)cc2CC1=O	0	nt	22[16.7 µM]	96*	nt	23
Cn1c(=N)n(CC(=O)c2ccc(F)cc2)c2ccccc21	1	1	-31	-49	-1	78*
SMILES	CFTR F508del cor	FN deposit inh	Env fusion inh	PAX8 inh HTS	PGC1a acetyl inh	EWS-Fli inh
Cn1c2ccccc2c(=O)c2cc(C#CC3(O)CCCCC3)ccc21	-1	9	-65	33	-4	68*
C=C(C)[C@@H]1C2=CC(C(=O)OC)=C(C[C@H](C(=C)C)[C@H]3O[C@H]3C3=C[C@H]1OC3=O)O2	-1	nt	nt	nt	2	57*
CC(C)(C)NS(=O)(=O)c1cc2c3c(c1)CCN3C(=O)CC2	0	1	3	-3	5	9
COc1ccc(S(=O)(=O)Nc2ccc3c(c2)C(=O)N([C@@H](C)CO)C[C@H](C)[C@@H](CN(C)S(=O)(=O)c2ccc(C)cc2)OCCCC[C@H](C)O3)cc1	2	-4	-6[16.7 µM]	?	-10	3
COC1C(CO)OC(n2c3c(Cl)cccc3c3c4c(c5c6cccc(Cl)c6[nH]c5c32)C(=O)NC4=O)C(O)C1O (stereo unspecified)	9.8*	-11	-102	113*	35	56*
O=C(C[C@@H]1CC[C@H]2[C@@H](COC[C@H](O)CN2Cc2ccc(Oc3ccccc3)cc2)O1)N1CCN(c2ccccc2)CC1	2	18	15[16.7 µM]	64*	-7	28
COc1ccc2c3c([nH]c2c1)[C@@H](CO)N(C(=O)C1CC1)CC31CCN(C)CC1	0	nt	9[16.7 µM]	nt	nt	-10
O=S(=O)(c1cccc(F)c1)N1CC[C@H]2[C@H](CO)Nc3ccc(C#Cc4cccc(F)c4)cc3[C@H]21	nt	17	nt	nt	nt	nt
On1ccccc1=S	-5	13	-22	100*	-9	52*
C[C@H](CO)N1C[C@H](C)[C@@H](CN(C)CC2CC2)Oc2ccc(NS(C)(=O)=O)cc2CC1=O	0	nt	58*[16.7 µM]	-16	4	1
C[C@@H]1CN([C@H](C)CO)C(=O)Cc2cc(NC(=O)C3CC3)ccc2O[C@H]1CN(C)Cc1ccc(-c2ccccc2)cc1	2	nt	17[16.7 µM]	23	-6	-3
COc1ccccc1NC(=O)/C=C1\SCC(=O)N1C	0	-4	-4	-9	93*	-8
CCCNC(=O)Nc1ccc2c(c1)C(=O)N(C)[C@H]1CC[C@H](CC(=O)OC)O[C@@H]1CO2	3	6	nt	0	-12	nt
COc1ccc(C(=O)N2C[C@H]3[C@@H](c4ccccc42)[C@H](CO)N3C(=O)c2ccc(F)cc2)cc1	0	nt	nt	1	5	-5
Cc1ccc(CNC(=O)Cc2ccc(-n3cccc3)cc2)cc1	nt	10	-80	23	5	nt
